Test results: ChEMBL document CHEMBL4765334, “Chemical profiling of HIV-1 capsid-targeting antiviral PF74” (Eur J Med Chem, 2020)

Columns and labels:
[1] = Metabolic stability at phase 1 in human liver microsomes assessed as half life at 1 uM by LC-MS/MS analysis; assay type: ADME, Microsome
[2] = Stability of the compound in mouse plasma assessed as half life incubated for 3 hrs by LC-MS/MS analysis; assay type: ADME, cell-free
[3] = system: Human immunodeficiency virus 1; assay: Antiviral activity against HIV1 NL4-3 infected in human TZM-GFP cells assessed as number of GFP positive cells incubated for 48 hrs by imaging reader; assay type: functional, organism-based; details: Human immunodeficiency virus 1, NL4-3, TZM
Summary of the method: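 TZM-GFP cells seeded 1 × 10^4/well and given increasing compound concentrations 24 h later; infected with HIV-1 NL4-3 (MOI = 1) after a further 24 h. Read-out after 48 h: GFP-positive cell counts (LTR-driven) versus DMSO controls. EC50 fitted as log(inhibitor) vs normalized response, variable slope, per experiment and averaged; mean ± SD, duplicates, at least two independent experiments.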

[4] = Metabolic stability at phase 1 in mouse liver microsomes assessed as half life at 1 uM by LC-MS/MS analysis; assay type: ADME, Microsome; details: for half-life at 1 µM: liver microsomes; for t1/2: microsomes, 1 µM
[5] = Stability of the compound in human plasma assessed as half life incubated for 3 hrs by LC-MS/MS analysis; assay type: ADME, cell-free
[6] = system: Human immunodeficiency virus 1; assay: Binding affinity to covalently-crosslinked hexameric HIV1 capsid protein A14C/E45C/W184A/M185A mutant expressed in Escherichia coli BL21(DE3)RIL assessed as change in melting temperature at 20 uM incubated for 30 mins by thermal shift dye based fluorescence analysis
Summary of the method: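 Thermal shift: 15 μM CA121 in 50 mM sodium phosphate pH 8.0 with Sypro Orange and compound at 20 μM final or DMSO control. Heated 25 to 95 °C at 0.2 °C/10 s; fluorescence Ex 475–500, Em 520–590 nm. ΔTm = Tm(compound) − T0(DMSO) for CA hexamer melting.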

TZM = assay: (§1) Cytotoxicity against human TZM-GFP cells incubated for 72 hrs by XTT assay; assay type: cell-based; details: tzm, 72 h
Summary of the method: (§2)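 TZM-GFP cells seeded at 1 × 10^4 per well and exposed continuously to increasing compound concentrations for 72 h. Viable cell number read by XTT proliferation kit. CC50 fitted as log(inhibitor) vs normalized response, variable slope, per independent assay and averaged. Run in duplicate, at least two independent experiments, reported as mean ± standard deviation.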

[7] = system: Human immunodeficiency virus 1; assay: Antiviral activity against HIV1 NL4-3 infected in human TZM-GFP cells assessed as number of GFP positive cells at 2 uM incubated for 48 hrs by imaging reader; assay type: functional; details: Human immunodeficiency virus 1, NL4-3, TZM
Summary of the method: (§3)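 TZM-GFP cells seeded 1 × 10^4/well; after 24 h medium replaced with compound at the stated single concentration, then 24 h later infected with HIV-1 (MOI = 1). After 48 h, GFP-positive cells counted by imaging and percent inhibition determined versus DMSO controls. Duplicate wells, at least two independent experiments.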

[8] = system: Human immunodeficiency virus 1; assay: Antiviral activity against HIV1 NL4-3 infected in human TZM-GFP cells assessed as number of GFP positive cells at 20 uM incubated for 48 hrs by imaging reader; assay type: functional; details: Human immunodeficiency virus 1, NL4-3, TZM; summary of the method: as §3
[9] = as §1; assay type: cell-based; details: TZM-GFP cells; summary of the method: as §2
[10] = Metabolic stability at phase 1 in mouse liver microsomes assessed as half life at 1 uM in presence of Cobi-cistat CYP3A inhibitor by LC-MS/MS analysis; assay type: ADME, Microsome
[11] = Metabolic stability at phase 1 in human liver microsomes assessed as half life at 1 uM in presence of Cobi-cistat CYP3A inhibitor by LC-MS/MS analysis; assay type: ADME, Microsome

| SMILES | t1/2 [1] [min] | t1/2 [2] [h] | EC50 [3] [nM] | half-life at 1 µM [4] [min] | t1/2 [5] [h] | ΔTm [6] [°C] | CC50 (TZM) [µM] | inhibition at 2 µM [7] [%] | inhibition at 20 µM [8] [%] | t1/2 [4] [min] | CC50 at 72 h [9] [µM] | t1/2 [10] [min] | t1/2 [11] [min] |
| --- | --- | --- | --- | --- | --- | --- | --- | --- | --- | --- | --- | --- | --- |
| CCn1cc(CC(=O)N[C@@H](Cc2ccccc2)C(=O)N(C)c2ccccc2)c2ccccc21 | 0.9 | > 6 | 310 | 0.5 | > 6 | 6.7 | 23 | – | – | – | – | – | – |
| Cc1c(CC(=O)N[C@@H](Cc2ccccc2)C(=O)N(C)c2ccccc2)c2ccccc2n1C(C)C | 0.6 | > 6 | 280 | 0.5 | > 6 | 7.8 | 16 | – | – | – | – | – | – |
| CCn1c(C)c(CC(=O)N[C@@H](Cc2ccccc2)C(=O)N(C)c2ccc(F)cc2)c2ccccc21 | 1 | > 6 | 220 | 0.5 | > 6 | 10.7 | 19 | – | – | – | – | – | – |
| CC(C)n1cc(CC(=O)N[C@@H](Cc2ccccc2)C(=O)N(C)c2ccc(F)cc2)c2ccccc21 | 0.9 | > 6 | 370 | 0.5 | > 6 | 6.5 | 18 | – | – | – | – | – | – |
| CN(C(=O)[C@H](Cc1ccccc1)NC(=O)Cc1c[nH]c2ccccc12)c1ccc(F)cc1 | 1.3 | > 6 | 1800 | 0.5 | > 6 | 3.3 | > 100 | – | – | – | – | – | – |
| CN(C(=O)[C@H](Cc1ccccc1)NC(=O)Cc1c[nH]c2ccccc12)c1cccc(Cl)c1 | – | – | – | – | – | 4.9 | < 50 | 38 | 99.5 | – | – | – | – |
| Cc1ccc(N(C)C(=O)[C@H](Cc2ccccc2)NC(=O)Cc2c[nH]c3ccccc23)cc1 | 1.5 | > 6 | 280 | – | > 6 | 6.6 | 66 | – | – | 0.6 | – | – | – |
| CN(C(=O)[C@H](Cc1ccccc1)NC(=O)Cc1c[nH]c2ccccc12)c1cc(F)cc(F)c1 | 0.9 | > 6 | 2500 | – | > 6 | 2.3 | < 50 | – | – | 0.6 | – | – | – |
| CCn1cc(CC(=O)N[C@@H](Cc2ccccc2)C(=O)N(C)c2ccc(F)cc2)c2ccccc21 | 1.3 | > 6 | 270 | 0.5 | > 6 | 7.1 | 18 | – | – | – | – | – | – |
| CC(C)n1cc(CC(=O)N[C@@H](Cc2ccccc2)C(=O)N(C)c2ccccc2)c2ccccc21 | 0.9 | > 6 | 330 | 0.5 | > 6 | 6 | 21 | – | – | – | – | – | – |
| CCN(C(=O)[C@H](Cc1ccccc1)NC(=O)Cc1c(C)[nH]c2ccccc12)c1ccccc1 | 0.9 | > 6 | 250 | 0.5 | > 6 | 8.5 | 82 | – | – | – | – | – | – |
| CN(C(=O)[C@H](Cc1ccccc1)NC(=O)Cc1c[nH]c2ccccc12)c1cccc(C(F)(F)F)c1 | – | – | – | – | – | 2.8 | < 50 | 16 | 96 | – | – | – | – |
| Cc1[nH]c2ccccc2c1CC(=O)N[C@@H](Cc1ccccc1)C(=O)N(C)c1cccc(Cl)c1 | – | – | 1200 | – | – | 7.6 | – | – | – | – | < 50 | – | – |
| COc1ccc(N(C)C(=O)[C@H](Cc2ccccc2)NC(=O)Cc2c(C)[nH]c3ccccc23)cc1 | 1 | > 6 | 630 | – | > 6 | 8.4 | > 100 | – | – | 0.7 | – | – | – |
| Cc1[nH]c2ccccc2c1CC(=O)N[C@@H](Cc1ccccc1)C(=O)N(C)c1ccc(F)cc1 | 1 | > 6 | 670 | 0.5 | > 6 | 7 | > 50 | – | – | – | – | – | – |
| COc1ccc(N(C)C(=O)[C@H](Cc2ccccc2)NC(=O)Cc2c[nH]c3ccccc23)cc1 | 1.6 | > 6 | 230 | – | > 6 | 6.2 | > 100 | – | – | 0.6 | – | – | – |
| CN(C(=O)[C@H](Cc1ccccc1)NC(=O)Cc1c[nH]c2ccccc12)c1cccc(F)c1 | – | – | – | – | – | 2.5 | – | 39 | 97 | – | 50 | – | – |
| CCN(C(=O)[C@H](Cc1ccccc1)NC(=O)Cc1c(C)n(C(C)C)c2ccccc12)c1ccccc1 | – | – | – | – | – | 7 | 23 | 39 | 99.7 | – | – | – | – |
| CN(C(=O)[C@H](Cc1ccccc1)NC(=O)Cc1c[nH]c2ccccc12)c1ccccc1 | – | – | 460 | – | – | 6.1 | – | – | – | – | > 100 | – | – |
| CN(C(=O)[C@H](Cc1ccccc1)NC(=O)Cc1c[nH]c2ccccc12)c1ccc(Br)cc1 | 2.1 | > 6 | 140 | – | > 6 | 8.3 | 45 | – | – | 0.7 | – | 52 | 131 |
| Cc1[nH]c2ccccc2c1CC(=O)N[C@@H](Cc1ccccc1)C(=O)N1CCC[C@H]1C(=O)Nc1ccccc1 | – | – | > 20000 | – | – | 0.6 | – | – | – | – | > 50 | – | – |
| CN(C(=O)[C@H](Cc1ccccc1)NC(=O)Cc1c[nH]c2ccccc12)c1ccc(Cl)nc1 | 2.1 | > 6 | 260 | – | > 6 | 4.9 | – | – | – | 0.7 | – | – | – |
| COc1cccc(N(C)C(=O)[C@H](Cc2ccccc2)NC(=O)Cc2c[nH]c3ccccc23)c1 | – | – | – | – | – | 1.3 | > 50 | 41 | 97 | – | – | – | – |
| CN(C(=O)[C@H](Cc1ccccc1)NC(=O)CCc1c[nH]c2ccccc12)c1ccccc1 | – | – | – | – | – | 2.3 | > 50 | 0 | 98 | – | – | – | – |
| Cc1ccc(N(C)C(=O)[C@H](Cc2ccccc2)NC(=O)Cc2c(C)[nH]c3ccccc23)cc1 | 0.9 | > 6 | 310 | 0.5 | > 6 | 9.1 | 72 | – | – | – | – | – | – |
| CCn1c(C)c(CC(=O)N[C@@H](Cc2ccccc2)C(=O)N(C)c2ccccc2)c2ccccc21 | 1 | > 6 | 280 | 0.5 | > 6 | 10.8 | 21 | – | – | – | – | – | – |
| Cc1c(CC(=O)N[C@@H](Cc2ccccc2)C(=O)N(C)c2ccc(F)cc2)c2ccccc2n1C(C)C | 0.6 | > 6 | 320 | 0.5 | > 6 | 7.5 | 20 | – | – | – | – | – | – |
| Cc1[nH]c2ccccc2c1CC(=O)N[C@@H](Cc1ccccc1)C(=O)N(C)c1ccccc1 | – | – | 610 | 0.6 | > 6 | 7.4 | – | – | – | – | – | – | – |
| Cc1cccc(N(C)C(=O)[C@H](Cc2ccccc2)NC(=O)Cc2c[nH]c3ccccc23)c1 | – | – | – | – | – | 1.6 | > 50 | 37 | 98 | – | – | – | – |
| Cc1[nH]c2ccccc2c1CC(=O)N[C@@H](Cc1cccc(Br)c1)C(=O)N(C)c1ccccc1 | – | – | – | – | – | 3.4 | < 50 | 0 | 94 | – | – | – | – |
